MT1-MMP act inh = MT1-MMP (human) activation inhibition; GFP/RFP ratio change, % at 20 µM; 0.061% of 360,000 active; HT1080 RFP-PRO-GFP cells, GFP/RFP ratio fluorescence, overnight; percent of plate control window, DMSO zero;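 active = GFP/RFP ratio change of at least 30% with cell ATP level not reduced by more than half and red fluorescence within 50% of control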
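Assay system – RFP-PRO-GFP reporter HT1080 cells · Compound dosing – single dose of 20 µM compound, 1% DMSO final · Incubation – overnight compound exposure at 37 °C · Measure – GFP/RFP fluorescence ratio · Benchmarks – DMSO wells and RFP-L50D-GFP cells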
TMEM16A inh = blocks the mouse calcium-activated chloride channel TMEM16A; Q8BHY3; HEK293 TMEM16A/YFP iodide influx fluorescence, ionomycin; normalized B-score (activity score, 25-100; higher = stronger inhibition) at 10 µM; 1.2% of 310,000 active; AID 588511;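 active = ratio plate-corrected score three or more library SD toward inhibition, starting fluorescence score within five deviations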;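 note: score derived from kinetic fluorescence span divided by baseline fluorescence per well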
Target sequence (Q8BHY3 whole entry, looked up): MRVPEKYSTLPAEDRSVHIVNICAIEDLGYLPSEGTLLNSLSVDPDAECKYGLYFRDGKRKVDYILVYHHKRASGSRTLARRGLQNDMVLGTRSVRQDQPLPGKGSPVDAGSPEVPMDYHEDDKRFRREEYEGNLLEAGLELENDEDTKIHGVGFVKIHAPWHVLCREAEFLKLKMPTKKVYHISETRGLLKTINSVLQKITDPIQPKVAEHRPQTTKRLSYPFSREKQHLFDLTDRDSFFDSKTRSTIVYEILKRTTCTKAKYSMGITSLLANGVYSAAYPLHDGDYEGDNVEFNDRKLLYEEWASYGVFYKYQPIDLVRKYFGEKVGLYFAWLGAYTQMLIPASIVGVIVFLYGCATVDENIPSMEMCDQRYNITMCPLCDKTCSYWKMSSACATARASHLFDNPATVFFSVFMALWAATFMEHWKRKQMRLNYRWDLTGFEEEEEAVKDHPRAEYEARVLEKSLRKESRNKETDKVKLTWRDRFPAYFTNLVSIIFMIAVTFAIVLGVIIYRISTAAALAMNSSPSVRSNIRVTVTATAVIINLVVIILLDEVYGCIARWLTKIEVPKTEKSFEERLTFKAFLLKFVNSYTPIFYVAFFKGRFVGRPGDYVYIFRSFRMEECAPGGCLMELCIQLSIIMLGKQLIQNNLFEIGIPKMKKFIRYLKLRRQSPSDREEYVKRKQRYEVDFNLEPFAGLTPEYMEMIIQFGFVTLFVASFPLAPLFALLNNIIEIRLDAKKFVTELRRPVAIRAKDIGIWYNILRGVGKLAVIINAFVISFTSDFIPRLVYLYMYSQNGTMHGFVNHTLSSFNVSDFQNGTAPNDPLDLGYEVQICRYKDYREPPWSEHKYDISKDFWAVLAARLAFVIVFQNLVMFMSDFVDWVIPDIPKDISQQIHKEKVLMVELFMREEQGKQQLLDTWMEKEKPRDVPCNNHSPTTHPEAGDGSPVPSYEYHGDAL
ANO1 activ = activators or potentiators of mouse TMEM16A chloride channel; Q8BHY3; HEK293 TMEM16A/YFP-H148Q/I152L, iodide quench fluorescence; active compounds read low; 0.3% of 340,000 active; B-score at 10 µM;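 active = fluorescence-ratio B-score plate-corrected deviation score at least 3 library SD below zero, with starting fluorescence score within 5 deviations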;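 note: channel opened by trigger with iodide after compound preincubation; score built on the fluorescence ratio of max minus min over baseline; more negative score means more quench and so TMEM16A activation or potentiation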
DAGLB inh = blocks human DAGLB lipase activity. HEK293T DAGLB membrane lysate, EnzChek fluorogenic substrate. 0.059% of 340,000 active. inhibition, % at 5.17 µM. AID 504411. Q8NCG7; in the data active = inhibition above about 34%;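 note: 0% = enzyme with vehicle and 100% = wells lacking enzyme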
TMEM16A reconf = TMEM16A (mouse) chloride channel inhibition, re-confirmation. HEK293 TMEM16A/YFP-H148Q, iodide quench fluorescence; ionomycin added to raise cell calcium. 39% of 2,300 active. inhibition, % at 10 µM. AID 652189. shares compounds with TMEM16A inh;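 active = mean duplicate percent inhibition, scaled so buffer wells are 0 and the reference blocker 100, over three buffer SD above buffer mean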
TMEM16A Ca cntr = alters calcium mobilization in TMEM16A HEK293 cells, counter-screen; shares compounds with TMEM16A inh; TMEM16A/YFP HEK293, Fluo4 calcium mobilization; calcium response (% of ionomycin), % at 10 µM; 2% of 2,300 active; AID 652231;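 active = duplicate-averaged calcium signal over 20% of the ionomycin maximum, relative to buffer baseline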;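 note: each well's signal is peak minus trough fluorescence divided by its pre-addition baseline; 0% = buffer wells and 100% = ionomycin wells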
YFP-HEK293 quench = parental YFP-HEK293 iodide quench counter-screen activity; shares compounds with TMEM16A inh; ionomycin; YFP ratio F(max-min)/F0 at 10 µM; 2,300 tested, under 10 active; AID 652233;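 active = yellow fluorescent protein signal ratio exceeding the buffer control mean by over 5 SD of those controls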;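 note: ratio is mean of duplicate wells from kinetic YFP trace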
ClC-1 rat inh = rat ClC-1 inhibition, TMEM16A specificity screen | shares compounds with TMEM16A inh | CHO ClC-1-YFP, iodide influx fluorescence quench; iodide control reads 0, buffer control 100 | ratio percent, % at 10 µM | 2,300 tested, under 10 active | AID 652236;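 active = duplicate-mean ratio percent above the mean of iodide-only control wells, which defines zero, plus 5 of their SD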;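 note: higher percent means stronger block of ClC-1 iodide influx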
An asterisk follows results filed as active; i = inactive; . = not tested or not shown. A selection: hits, their analogues and other compounds. The true share with any hit is near 1.3%.

SMILES | MT1-MMP act inh | TMEM16A inh | ANO1 activ | DAGLB inh | TMEM16A reconf | TMEM16A Ca cntr | YFP-HEK293 quench | ClC-1 rat inh
CCN(Cc1ccccc1)S(=O)(=O)c1ccc2oc(C(=O)O)c(C)c2c1 | 6.1 | 25* | i | -0.7 | i | i | -1.18 | 1.5
Cc1ccc(S(=O)(=O)N(C)c2ccc3ccccc3c2)cc1 | -0.2 | 100* | i | -11.2 | i | i | -0.914 | -10.0
O=C(N/N=C/c1cn(Cc2ccccc2)c2ccccc12)c1cccnc1 | -1.3 | i | i | 1.4 | . | . | . | .
COC[C@@H]1CCCN1[C@@H]1CS(=O)(=O)N[C@H]1COCc1ccccc1 | 0.7 | . | . | . | . | . | . | .
COc1cc(OC)cc(C(=O)NNC(=O)CCc2nc3ccccc3c(=O)[nH]2)c1 | 0.2 | . | i | -2.1 | . | . | . | .
COC(=O)CC1OCC=C2CN3CCC45C6=CC(=O)C(=O)C([N+](=O)[O-])=C6NC4C1C2CC35 (stereo not given) | 4.5 | . | . | . | . | . | . | .
COc1ccc(N(CC(=O)NCCSCc2ccc(C)cc2)S(=O)(=O)c2ccccc2)cc1 | 0.5 | 25* | i | -3.6 | i | i | -1.16 | -0.5
O=C(CN1CCN(S(=O)(=O)c2ccc(Cl)cc2)CC1)NCc1cccs1 | -2.8 | i | i | 1.6 | . | . | . | .
CCCCn1ccnc1C(=O)c1cc(S(=O)(=O)N2CCOCC2)ccc1C | 16.3 | i | i | -2.6 | . | . | . | .
COC(=O)c1cc(NC(=O)C(C)c2ccc(CC(C)C)cc2)ccc1O (stereo not given) | 3.3 | 25* | i | . | 21.5%* | i | -0.94 | -9.0
O=S(=O)(c1ccccc1Cl)N1CCCC1c1nc(-c2ccccc2Cl)no1 (stereo not given) | 0.4 | 100* | i | -4.8 | 17.5%* | i | -1.1 | -14.5
COc1ccccc1CC(Cc1nc2ccccc2[nH]1)c1nc2ccccc2[nH]1 (stereo not given) | 1.1 | i | i | -0.6 | . | . | . | .
O=C(Nc1ccccc1C(=O)Nc1nnc(C(F)(F)F)s1)c1ccccc1Cl | -19.9 | 100* | i | 10.4 | 33.0%* | i | -1.22 | -12.5
O=C1Nc2ccccc2C12OCC(COc1ccc(Cl)cc1)O2 (stereo not given) | -0.7 | i | i | -6.1 | . | . | . | .
CCN(CC)C(=O)c1cccc(NC(=O)c2ccccc2OCc2c(C)noc2C)c1 | -2.3 | . | i | 0.2 | . | . | . | .
COc1ccc(C(=O)NNC(=O)c2ccc(C(C)(C)C)cc2)cc1 | 1.3 | i | i | -4.0 | . | . | . | .
CCO[C@@H]1OC(C(N)=O)=C[C@H](c2coc3ccccc3c2=O)[C@H]1CCCO | 11.9 | 25* | i | -2.0 | i | i | -0.996 | -8.5
O=c1[nH]c(=S)[nH]c2c1C(c1cccc(C(F)(F)F)c1)OC(CCc1ccccc1)C2 (stereo not given) | 3.4 | . | . | . | . | . | . | .
COCCCNc1nc2ccccc2nc1NS(=O)(=O)c1cc(Cl)ccc1Cl | 3.0 | 25* | i | 2.6 | 16.5%* | i | -0.862 | -12.0
CCOC1=C/C(=C/c2c(N)n3nc(CC(=O)N4CCCC4)sc3nc2=O)C=CC1=O | -19.8 | i | i | 1.9 | . | . | . | .
CCOC(=O)N1CCN(c2nc3ccccc3nc2C(C#N)S(=O)(=O)c2ccc(C)cc2)CC1 (stereo not given) | -21.6 | 100* | i | 1.8 | 76.0%* | i | -1.03 | -19.0
CCN(CC)CCNC(=O)CCc1c(C)nc2c(c(C)nn2-c2ccc(C)c(C)c2)c1C | -0.4 | i | i | -0.8 | . | . | . | .
Cc1cc(N2CCOCC2)cc(C)[n+]1[O-] | 5.9 | 25* | i | -1.6 | i | i | -0.95 | -10.0
CC(C)(C)C(=O)COC(=O)CCc1nc2ccccc2[nH]c1=O | -4.9 | 25* | i | -4.0 | i | i | -0.83 | -4.5
CC(C)CN1CCN(Cc2ccc(C#CC(C)(C)O)cc2)CC1CCO (stereo not given) | 0.4 | i | i | 1.9 | . | . | . | .
SMILES | MT1-MMP act inh | TMEM16A inh | ANO1 activ | DAGLB inh | TMEM16A reconf | TMEM16A Ca cntr | YFP-HEK293 quench | ClC-1 rat inh
CC(C)CNC(=O)C1(C)CCN1C(=O)c1ccc(C(C)(C)C)cc1 (stereo not given) | -3.5 | . | . | . | . | . | . | .
COC(=O)c1ccc(CC(=O)c2nc3ccccc3s2)cc1 | 5.1 | i | i | -3.4 | . | . | . | .
COc1cc2ccccc2cc1C(=O)Nc1ccccc1N1CCCC1 | -0.1 | i | i | -4.3 | . | . | . | .
CCCCN(C(=O)C1CC(=O)N(c2ccc(CC)cc2)C1)c1c(N)n(CCC)c(=O)[nH]c1=O (stereo not given) | 1.4 | . | i | 1.1 | . | . | . | .
O=C(CCS(=O)(=O)c1ccccc1)N1CCN(c2ccc(F)cc2)CC1 | -0.2 | i | i | 2.9 | . | . | . | .
CCOC(=O)C1=C[C@@H](C2CCCCC2)N(S(=O)(=O)c2ccc([N+](=O)[O-])cc2)[C@H]1c1ccccc1 | -3.5 | . | . | . | . | . | . | .
CCN(CC)S(=O)(=O)c1ccc(NC(=O)C(OC)c2ccccc2)cc1 (stereo not given) | 2.3 | 25* | i | 0.5 | i | i | -1.33 | -2.5
CCOC(=O)c1ccc(Oc2cn[nH]c2-c2ccc(O)cc2O)cc1 | 5.8 | 25* | i | 1.6 | 43.0%* | i | -1.02 | -15.0
CN1c2ccccc2C(O)=C(C(=S)Nc2ccc(F)c(Cl)c2)S1(=O)=O | 1.7 | 100* | i | 14.7 | 61.5%* | i | -1.1 | -29.5
CSCCC(C(=O)Nc1c(C)cccc1C)n1c(COc2ccc(C)cc2)nc2ccccc21 (stereo not given) | -15.9 | . | . | . | . | . | . | .
COc1ccccc1NS(=O)(=O)c1cc(NC(=O)c2ccc(Cl)nc2)ccc1Cl | 12.9 | 25* | i | -1.2 | 25.5%* | i | -1.07 | -15.5
CN1C(=O)C2(OCC(COc3ccc(Cl)cc3)O2)c2ccccc21 (stereo not given) | 2.6 | 100* | i | -11.7 | 18.0%* | i | -1.01 | -8.0
CC1=NN(c2ccccc2)C(=O)C1=Cc1ccccc1 | 8.4 | . | . | 4.6 | . | . | . | .
CCCc1nnc(NC(=O)COC(=O)c2cc(C)nc3ccccc23)s1 | -0.8 | i | i | -2.0 | . | . | . | .
O=C(Nc1ccc(N2CCOCC2)cc1)c1ccc(Cl)c(S(=O)(=O)N2CCCCC2)c1 | 17.1 | . | i | 2.2 | . | . | . | .
CCN1C(=O)[C@H]2[C@@H](c3ccc(C(F)(F)F)cc3)N[C@]3(CCCN(Cc4ccco4)C3=O)[C@H]2C1=O | 1.7 | . | . | -1.8 | . | . | . | .
COc1ccccc1C(CC(=O)c1ccccc1)CC(=O)c1ccccc1 | -3.4 | 100* | i | -12.7 | i | i | -0.96 | -14.0

Screening results as filed in PubChem BioAssay.
